Test results published in the EternaBench riboswitch data.

Tested on: MS2 coat protein
Experiment: apparent Kd, MS2 coat protein; higher = weaker binding; RNA-MaP array; FMN 200 µM where present
Method in brief: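 Two titrations, one without ligand and one with constant ligand, were run with SNAP-549-labelled MS2 coat protein from 0.7 or 1.5 nM, doubling to 3 µM. The targets were designs transcribed by stalled E. coli RNA polymerase on Illumina sequencing-chip clusters, in 100 mM Tris-HCl pH 7.5, 80 mM KCl, 4 mM MgCl2, BSA, DTT, yeast tRNA and Tween-20. The apparent Kd is the median of filtered per-cluster binding-curve fits, with green signal normalised to red-channel RNA signal and control-cluster median Fmax.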

[1] = designed as: ON switch for flavin mononucleotide, no ligand
[2] = ligand present: flavin mononucleotide, designed as: ON switch for flavin mononucleotide
[3] = designed as: OFF switch for flavin mononucleotide, no ligand
[4] = ligand present: flavin mononucleotide, designed as: OFF switch for flavin mononucleotide

Row | Sequence | apparent Kd [1] | apparent Kd [2] | apparent Kd [3] | apparent Kd [4]
1 | AAUUUAAUACAUGAGGAUCACCCAUGUAAAUUAAUUAAGAUCUAGGAUAUCAGCUCGAUUAGAGCUGAGAAGGAGAUCACAUGU | 16.6 nM | 13.2 nM | – | –
2 | UGUCAUAAACAGAAGGGUAGUUGGGUUAUACAUGAGGAUCACCCAUGUAUUACAGGAUAUGUGUAAAGUUAUUAUUAAAGUAAA | – | – | 12.6 nM | 13.8 nM
3 | UAUGAACAUGAGGAUCACCCAUGUGGAAAGGACACAGGAUAUCAUCUCGCACGUGCGAUAUGAGAAGGGUGAUGGU | 117 nM | 180 nM | – | –
4 | GUGCGGUAGGAGAAGGACGGAGGCUUCAUUACAUACAUGAGGAUCACCCAUGUAGGAUAUCCUACCUCACGCGGCCUCCUUCUG | – | – | 6.52 nM | 7.65 nM
5 | UAUAUAUAGUAAGGAUAUGUAUUAAUUUUAGAAACAGAAGGUACUGACAUGAGGAUCACCCAUGUUUUAGUGUGGGCAUGUAGA | – | – | 98.3 nM | 147 nM
6 | ACAUGAGGAUCACCCAUGUUUUCAUGGAUUAUUAUUCUUUGAUAGGAUAUGUUAGUUAAGUAUUUACAGAAGGAUCAUUACCAA | – | – | 22.6 nM | 16.1 nM
7 | AGCUCCGCUCGAGGAUAUAGCUGCAUGUAGUGUCCUGAGGCACAUGAGGAUCACCCAUGUGUAGGCUAGAAGGCGACGGACAUU | – | – | 43.3 nM | 152 nM
8 | GGUACCAACACAGGAUAUGCUAUCCUUUGGGUAGCAGAAGGGUGAAAACAUGAGGAUCACCCAUGUGGUACCGGGCGUGAGCCC | 519 nM | 45.4 nM | – | –
9 | CGCCCGUAAGGAUAUACAUGAGGAUCACCCAUGUCGGUAACCGAAGGGCGAUACCUUUGUAGAAGGUACUGCGU | – | – | 14.8 nM | 13.7 nM
10 | GUCGGGAUUACAUGAGGAUCACCCAUGUCAGAACGGGCAGUCAGAAGGUGCCAUUAGGGAGAGGGUAAGGAUAUGAUUUUUGGC | 11.3 nM | 9.92 nM | – | –
11 | AAAACAUGAGGAUCACCCAUGUAAAGAACGGUUAAUAGAAGUGAGGAUAUACUAAAUUUUAGGUAGUAGAAGGCACUGGGUACA | 21.5 nM | 22.5 nM | – | –
12 | GUCUUAUUACAGAAGGUGUUUUACAUGAGGAUCACCCAUGUUUUAUUGUUUAAAUUUGAUAUUUACAAGGAUAUGUACUAAUCU | 25.1 nM | 21 nM | – | –
13 | UCGGCGCGAGGAUAUGCGGUUGCUUGGUAGGGUCGUGGCGUACAUGAGGAUCACCCAUGUAGAAGGCGCGCCGC | – | – | 19.6 nM | 25.9 nM
14 | GUUGCUAUCGGAGGAUAUUCAUACCGGAAACGGACAUGAGGAUCACCCAUGUGGCGAAAGCCAUGGGAGAAGGCCGAUAGCAAC | 1350 nM | 138 nM | – | –
15 | UGGAUGGUAUGAGGAUAUGCGCGUGAAACGCGCGCAGAAGGCAUGUCAAUAGACAUGAGGAUCACCCAUGUAUUAUCCAUCCAA | 258 nM | 15.8 nM | – | –
16 | UUCUUGGCAGGAUAUGCUUUUUUAGACAUGAGGAUCACCCAUGUGUUUAUUUUUUUUUUUGCAGAAGGGCCUUAAU | – | – | 16.4 nM | 19.5 nM
17 | UACAGACAUGAGGAUCACCCAUGUAAGGAUAUCGGUACUGAUGGUAUAAUCUACUCAGCGAGAAGGUACAGUGU | – | – | 33.6 nM | 33.2 nM
18 | UUUGUUUAUGUGAGGAUAUACUGUUUGUUUUGUUUGUAGAAGGUACAUGAGGAUCACCCAUGUUUUGUUUUUUU | – | – | 22.8 nM | 20.5 nM

Row | Sequence | apparent Kd [1] | apparent Kd [2] | apparent Kd [3] | apparent Kd [4]
19 | ACAGAGGCUGACAUGAGGAUCACCCAUGUUAGAUUGUUAUGUCAGGAUAUUAUCUGGCAACCAGAUAAGAAGGGACCCUCUGUG | 31.2 nM | 8.45 nM | – | –
20 | CCGUGGCAAGGAUAUACAUAGGAGAGGAAGGCAAGAGGAGGACAUGAGGAUCACCCAUGUAGAAGGUGCAGAUC | – | – | 73.8 nM | 67.8 nM
21 | CUUUUGUGAGGAUAUUAGUAGUAAACAAACAAAAUUAUUACUGAGAAGGCACAUGAGGAUCACCCAUGUUCCUC | – | – | 39.7 nM | 637 nM
22 | UGUCACGUAGUAGGAUAUGACAUGAGGAUCACCCAUGUUAACUCUAACCUCGAGGAUCGUCAUGGUCAGAAGGACUCAGACAAG | – | – | 209 nM | 75.9 nM
23 | GGUGGUGAGCAAGGAUAUCGCCACUGCGUGACCUCACAACGGAUACAUGAGGAUCACCCAUGUGGCGAGAAGGUGCGGGAACGG | – | – | 29.4 nM | 44 nM
24 | CCGGAAACGGGUAGCUCACAUGAGGAUCACCCAUGUAAAACACAGGAUAUGGAUCCUAAUUGGAUCCAGAAGGGUGUGAGCUAC | 40.1 nM | 23.6 nM | – | –
25 | GCGCGCGCAGGAUAUACAUGAGGAUCACCCAUGUAGCGCGCGCGUAUUUGUGUGUGUUGUAGAAGGGUGUGUGU | – | – | 20 nM | 18.2 nM
26 | GCCUUGUCAGGAUAUCCGCGCGGGUGGCGCAUGCACUGCGUGGAGAAGGGACAUGAGGAUCACCCAUGUGCGUA | – | – | 89.2 nM | 317 nM
27 | GUUAUGCAGCAGGAUAUCCAUCCGCGGUAUGAUGGAGAAGGGCUGACAUGAGGAUCACCCAUGUGCGUCCUAGG | – | – | 40.3 nM | 97.1 nM
28 | UUUUAACAUGAGGAUCACCCAUGUGAGGAUAUCGAAAUUUAUAUUAAUAUUUUUAUUUCGAGAAGGCACAUUUU | – | – | 144 nM | 166 nM
29 | AACAGUACAGGAUAUACAUGAGGAUCACCCAUGUGAGAAUUAAGUGGCGAACCACAAAGUAGAAGGGUACUGGA | – | – | 59.6 nM | 197 nM
30 | GGACCGCGUAGAAUUAGCGGCCGGCAGGAUAUGACAUGAGGAUCACCCAUGUGAACUCCAUUGGGUCAGAAGGGCCACGACACA | – | – | 20.6 nM | 96.4 nM
31 | AAAAUGUGAGGAUAUCACGGAACUCCGCGUGACGGAGCUCCUGAGAAGGCACAUGAGGAUCACCCAUGUCCUGU | – | – | 52.8 nM | 276 nM
32 | GCUUGUGGGCAAGGAUAUCCUACGUUGUUCUGGUUCGUGUCUGUCACAUGAGGAUCACCCAUGUGGGAGAAGGUGCAUUUGGUG | – | – | 19.7 nM | 17.1 nM
33 | GGGCUCGGUGUGAGGAUAUCGGGCUCUAAAGGGCUCGAGAAGGCACAUGAGGAUCACCCAUGUAAGUCGGGCUC | – | – | 14.8 nM | 15 nM
34 | GGAUGACAAAGUCAUCCUAUUCGAACAUGAGGAUCACCCAUGUAGGAUAUGCUACUCAAAGAGUAGCAGAAGGACAUGUGCUUU | – | – | 37.6 nM | 165 nM
35 | UGAGCCUCGUGAGGAUAUACAUGAGGAUCACCCAUGUAAUAGGAUGAACGGUGGAAACACCGAAUGUAGAAGGCACGAGGCUCA | – | – | 82.2 nM | 869 nM
36 | GGGUGGGUACAGAAGGGAGUGAUGGGUUUUUGGUUUGACAUGAGGAUCACCCAUGUUUAUCUGGUUCAGGAUAUGUAGUGGUGG | 149 nM | 97.3 nM | – | –
